Measurements from different studies.
Protocols differ between the studies behind these lines.
DPP4: Dipeptidyl peptidase 4 (DPP4, Homo sapiens, UniProt P27487)
CYP2C9: Cytochrome P450 2C9 (CYP2C9, Homo sapiens, UniProt P11712)
ENAH: Protein enabled homolog (ENAH, UniProt Q8N8S7)
CYP2C8: Cytochrome P450 2C8 (CYP2C8, Homo sapiens, UniProt P10632)

| SMILES | target | test | system | setting | endpoint | result |
| --- | --- | --- | --- | --- | --- | --- |
| Cn1c(=O)cc(N2CCC(N)CC2)n(Cc2nc3ccc(Br)cc3c(=O)n2-c2cccc(F)c2)c1=O | DPP4 | enzyme activity, inhibitor | – | – | IC50 | 22.1 µM |
| COc1cc(O)c2c(c1)C(=O)c1cc(C)cc(O)c1C2=O | CYP2C9 | enzyme activity, inhibitor | human, liver microsomes | pH 7.4 | Ki | 3.69 µM |
| Cn1c(=O)cc(N2CCC(N)CC2)n(Cc2nc3ccccc3c(=O)n2-c2ccc(F)c(Cl)c2)c1=O | DPP4 | enzyme activity, inhibitor | – | – | IC50 | 35.7 µM |
| CSCC[C@H](NC(=O)[C@H](CCC(=O)O)NC(=O)[C@H](CS)NC(=O)[C@H](CO)NC(=O)[C@H](CC(C)C)NC(=O)[C@H](CCC(=O)O)NC(=O)[C@@H](N)CCC(=O)O)C(=O)N[C@@H](CCC(=O)O)C(=O)NCC(=O)N[C@@H](CC(N)=O)C(=O)N[C@@H](CC(C)C)C(=O)N[C@@H](CCC(=O)O)C(=O)N[C@@H](Cc1c[nH]cn1)C(=O)N[C@@H](CC(C)C)C(=O)N1CCC[C@H]1C(=O)N1CCC[C@H]1C(=O)N1CCC[C@H]1C(=O)N1CCC[C@H]1C(=O)N[C@@H](CCSC)C(=O)N[C@@H](CCC(=O)O)C(=O)N[C@H](C(=O)N[C@@H](CC(C)C)C(=O)N[C@@H](CCSC)C(=O)N[C@@H](CC(=O)O)C(=O)N[C@@H](CCCCN)C(=O)N[C@@H](CO)C(=O)N[C@@H](Cc1ccccc1)C(=O)N[C@@H](C)C(=O)N[C@@H](CO)C(=O)N[C@@H](CC(C)C)C(=O)N[C@@H](CCC(=O)O)C(=O)N[C@@H](CO)C(=O)N1CCC[C@H]1C(=O)N[C@@H](CCC(=O)O)C(=O)N[C@@H](CO)C(=O)O)C(C)C | ENAH | binding, fluorescence | – | – | Kd | 3.1 µM |
| Cn1nc2c(=O)n(C3CC3)ccc2c1[C@](O)(c1cnc(C(F)(F)F)c(Cl)c1)C(F)(F)F | CYP2C8 | enzyme activity, inhibitor | human, liver microsomes | pH 7.4 | IC50 | > 20 µM |
| CN(C)c1ncnc2c1ncn2[C@@H]1O[C@H](CCl)[C@@H](NC(=O)[C@H](CSC(c2ccccc2)c2ccccc2)NC(=O)OC(C)(C)C)[C@H]1O | Aminopeptidase N (ANPEP, Homo sapiens, UniProt P15144) | enzyme activity, inhibitor, fluorescence | – | – | IC50 | > 100 µM |
| Cn1c(=O)cc(N2CCC(N)CC2)n(Cc2nc3ccc(Br)cc3c(=O)n2-c2ccc(Br)cc2)c1=O | DPP4 | enzyme activity, inhibitor | – | – | IC50 | 11.2 µM |
| C=C(F)C(=O)N1CCN(c2nc(OC[C@@H]3CCCN3C)nc3c2CCN(c2cccc4cccc(Cl)c24)C3)C[C@@H]1CC#N | CYP2C9 | enzyme activity, inhibitor | human, liver microsomes | – | Ki | 3.2 µM |
| CC[C@@](N)(c1cnc(C(F)(F)F)c(Cl)c1)c1c2ncn(C3CC3)c(=O)c2nn1C | CYP2C9 | enzyme activity, inhibitor | human, liver microsomes | pH 7.4 | IC50 | > 20 µM |
| CC[C@H](C)[C@H](NC(=O)[C@H](Cc1c[nH]cn1)NC(=O)[C@@H](N)CCC(=O)O)C(=O)N1CCC[C@H]1C(=O)N1CCC[C@H]1C(=O)N1CCC[C@H]1C(=O)N1CCC[C@H]1C(=O)N[C@@H](CCCNC(=N)N)C(=O)N1CCC[C@H]1C(=O)N1CCC[C@H]1C(=O)N[C@@H](CCCCN)C(=O)N[C@@H](CCCNC(=N)N)C(=O)O | ENAH | binding, FP | – | – | Kd | 13 µM |
| Cn1cncc1[C@@](N)(c1ccc(Cl)cc1)c1ccc2c(c1)c(-c1cccc(Cl)c1)cc(=O)n2C | CYP2C9 | enzyme activity, inhibitor | human, liver microsomes | – | Ki | 0.35 µM |
| Cn1nc2c(=O)n(C3CC3)cnc2c1[C@](O)(c1cnc(C(F)(F)F)c(Cl)c1)C(F)(F)F | CYP2C8 | enzyme activity, inhibitor | human, liver microsomes | pH 7.4 | IC50 | > 20 µM |
| CO[C@]1(C(=O)N[C@@H](C)c2ccc(-n3cc(F)cn3)nc2)CC[C@H](c2nc(C)cc(Nc3cc(C)[nH]n3)n2)CC1 | CYP2C8 | enzyme activity, inhibitor | human, liver microsomes | – | Ki | 9.6 µM |
